Data set [1] has as its target Serine/threonine-protein kinase SIK1 (Homo sapiens) (UniProt P57059). As to the kind of experiment: Inhibition of recombinant human SIK (1 to 281 residues) at 1 uM using AMARAASAAALARRR as substrate incubated for 40 mins in presence of [gamma-33P]-ATP by scintillation counting method relative to control.
A short description of data set [2]: Toxicity in BALB/c mouse assessed as effect on blood parameter by measuring lymphocytes content at 40 mg/kg, po administered once two days for 4 times by hematology analyzer. The following applies: in vivo.
The test system of the next data set is Mus musculus. The experiment in a line: Antiangiogenic activity in Matrigel plug angiogenic BALB/c mouse assessed as reduction in blood vessel formation at 10 to 20 mg/kg, sc measured after 10 days by Matrigel plug assay. The data set is classed as functional, organism-based. The essentials: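 Balb/c mice, 5 weeks old, were injected subcutaneously with 750 µL of a 2:1 mix of growth factor-reduced Matrigel and compound (10 or 20 mg/kg) or vehicle. Plugs were harvested after 10 days and the subcutaneous vessels photographed.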

The target in data set [3] is Mitogen-activated protein kinase kinase kinase 3 (Homo sapiens) (UniProt Q99759). As to the kind of experiment: Inhibition of recombinant human full length MEKK3 at 1 uM using myelin basic protein as substrate incubated for 40 mins in presence of [gamma-33P]-ATP by scintillation counting method relative to control.
The test system of data set [4] is HeLa. As to the kind of experiment: Antiproliferative activity against human HeLa cells assessed as reduction in cell viability at 40 to 80 nM incubated for 48 hrs by EdU staining based laser scanning confocal microscopy. The data set is classed as functional. The essentials: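 Cells, 5×10^4, were seeded in 24-well plates and treated for 48 h. They were then labeled using an EdU Apollo 488 imaging kit with Hoechst 33342 nuclear stain and imaged by laser scanning confocal microscopy. Percent EdU-positive cells = EdU-positive/Hoechst-stained × 100%.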

The target of data set [5] is Glycogen synthase kinase-3 alpha (Homo sapiens) (UniProt P49840). The experiment in a line: Inhibition of recombinant human GSK3alpha (2 to end residues) at 1 uM using YRRAAVPPSPSLSRHSSPHQS(p) EDEEE as substrate incubated for 40 mins in presence of [gamma-33P]-ATP by scintillation counting method relative to control. The essentials:
(§1)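 Tested at a single 1 uM in an outsourced commercial kinase-profiling panel, read as percent inhibition. Each value is the mean of two independent experiments.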

Data set [6] concerns the target RAC-gamma serine/threonine-protein kinase (Homo sapiens) (UniProt Q9Y243). The experiment in a line: Inhibition of recombinant human PKBgamma (117 to end residues) at 1 uM using GRPRTSSFAEGKK as substrate incubated for 40 mins in presence of [gamma-33P]-ATP by scintillation counting method relative to control.
Data set [7] has as its target Mitogen-activated protein kinase kinase kinase 2 (Homo sapiens) (UniProt Q9Y2U5). As to the kind of experiment: Inhibition of recombinant human full length MEKK2 at 1 uM using myelin basic protein as substrate incubated for 40 mins in presence of [gamma-33P]-ATP by scintillation counting method relative to control.
The target of data set [8] is Serine/threonine-protein kinase NIM1 (Homo sapiens) (UniProt Q8IY84). As to the kind of experiment: Inhibition of recombinant human full length NIM1 at 1 uM using KKKVSRSGLYRSPSMPENLNRPR as substrate incubated for 40 mins in presence of [gamma-33P]-ATP by scintillation counting method relative to control.
Data set [9] has as its target Leucine-rich repeat serine/threonine-protein kinase 2 (Homo sapiens) (UniProt Q5S007). The experiment in a line: Inhibition of recombinant human LRRK2 (970 to end residues) at 1 uM using RLGRDKYKTLRQIRQ as substrate incubated for 40 mins in presence of [gamma-33P]-ATP by scintillation counting method relative to control.
For data set [10], the target named is Serine/threonine-protein kinase Nek2 (Homo sapiens) (UniProt P51955). The experiment in a line: Inhibition of recombinant human full length NEK2 at 1 uM using myelin basic protein as substrate incubated for 40 mins in presence of [gamma-33P]-ATP by scintillation counting method relative to control.
For data set [11], the target named is Serine/threonine-protein kinase B-raf (Homo sapiens) (UniProt P15056). The experiment in a line: Inhibition of recombinant human B-Raf (416 to end residues) at 1 uM using myelin as substrate incubated for 40 mins in presence of [gamma-33P]-ATP by scintillation counting method relative to control. A digest of the protocol: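 Kinase panel profiling at 1 μM performed by Eurofins KinaseProfiler; percent inhibition reported as mean of two independent experiments.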

In data set [12] the target is Dual specificity mitogen-activated protein kinase kinase 6 (Homo sapiens) (UniProt P52564). The experiment in a line: Inhibition of recombinant human MKK6 (4 to end residues) at 1 uM using unactive SAPK2a as substrate incubated for 40 mins in presence of [gamma-33P]-ATP by scintillation counting method relative to control.
The target of data set [13] is Serine/threonine-protein kinase SBK1 (Homo sapiens) (UniProt Q52WX2). The experiment in a line: Inhibition of recombinant human full length SBK1 at 1 uM using KKLRRTLSVA as substrate incubated for 40 mins in presence of [gamma-33P]-ATP by scintillation counting method relative to control.
For data set [14], the system named is HeLa. The experiment in a line: Induction of cell cycle arrest in human HeLa cells assessed as decrease in accumulation in S phase at 40 to 80 nM incubated for 36 hrs by propidium iodide staining based flow cytometry. The data set is classed as functional. The essentials: (§2)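 Cells were treated with graded concentrations for 36 h, then fixed overnight in 70% ice-cold ethanol at 4°C and resuspended in PBS. Staining used 50 µg/ml PI plus 5 µg/ml RNase at 37°C for 30 min. DNA content was analysed by FACS to give G0/G1, S and G2/M fractions.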
(Flow cytometry measures light scatter and fluorescence of single cells or particles in a stream.)

The target in data set [15] is Fibroblast growth factor receptor 3 (Homo sapiens) (UniProt P22607). As to the kind of experiment: Inhibition of recombinant human FGFR3 (447 to 761 residues) at 1 uM using poly(Glu, Tyr) 4:1 as substrate incubated for 40 mins in presence of [gamma-33P]-ATP by scintillation counting method relative to control. A digest of the protocol: as §1
The target in data set [16] is Serine/threonine-protein kinase PLK3 (Homo sapiens) (UniProt Q9H4B4). The experiment in a line: Inhibition of recombinant human PLK3 (19 to 301 residues) at 1 uM using casein as substrate incubated for 40 mins in presence of [gamma-33P]-ATP by scintillation counting method relative to control.
The target of data set [17] is PI3-kinase p110-alpha/p85-alpha (Homo sapiens) (UniProt P27986+P42336). The experiment in a line: Inhibition of recombinant human full length PI3K p110alpha/p85alpha at 1 uM using phosphatidylinositol 4,5-bisphosphate as substrate incubated for 40 mins in presence of [gamma-33P]-ATP by scintillation counting method relative to control. The class given is protein-complex assay.

The target in data set [18] is Serine/threonine-protein kinase 26 (Homo sapiens) (UniProt Q9P289). The experiment in a line: Inhibition of recombinant human MST4 (4 to 304 residues) at 1 uM using RLGRDKYKTLRQIRQ as substrate incubated for 40 mins in presence of [gamma-33P]-ATP by scintillation counting method relative to control.
Another data set deals with CDK4/Cyclin D3 (Homo sapiens, UniProt P11802). As to the kind of experiment: Inhibition of recombinant full length human CDK4/Cyclin D3 using Rb-fragmen as substrate incubated for 40 mins by [gamma-33P]-ATP based radiometric assay. The class given is protein-complex assay.
For another data set, the system named is SiHa. The experiment in a line: Induction of cell cycle arrest in human SiHa cells assessed as accumulation in G2/M phase at 80 nM incubated for 36 hrs by propidium iodide staining based flow cytometry. The data set is classed as functional. A digest of the protocol:
as §2

Active and inactive are the calls of the source. No cut-off for these calls is given here.

Serine/threonine-protein kinase 26 (Homo sapiens), sequence (Q9P289 2-416 limits assumed): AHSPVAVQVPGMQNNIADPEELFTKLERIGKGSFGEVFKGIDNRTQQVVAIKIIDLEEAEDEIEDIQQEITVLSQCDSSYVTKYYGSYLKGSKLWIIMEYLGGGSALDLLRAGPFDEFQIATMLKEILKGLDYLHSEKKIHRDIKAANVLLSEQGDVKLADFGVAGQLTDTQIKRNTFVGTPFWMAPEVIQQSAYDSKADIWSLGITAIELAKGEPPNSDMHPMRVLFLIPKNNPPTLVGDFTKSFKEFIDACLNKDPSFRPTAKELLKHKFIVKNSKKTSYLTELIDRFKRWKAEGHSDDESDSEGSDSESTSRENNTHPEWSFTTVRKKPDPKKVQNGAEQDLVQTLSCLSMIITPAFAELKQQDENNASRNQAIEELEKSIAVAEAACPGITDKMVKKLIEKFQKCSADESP
Dual specificity mitogen-activated protein kinase kinase 6 (Homo sapiens), sequence (P52564 whole entry): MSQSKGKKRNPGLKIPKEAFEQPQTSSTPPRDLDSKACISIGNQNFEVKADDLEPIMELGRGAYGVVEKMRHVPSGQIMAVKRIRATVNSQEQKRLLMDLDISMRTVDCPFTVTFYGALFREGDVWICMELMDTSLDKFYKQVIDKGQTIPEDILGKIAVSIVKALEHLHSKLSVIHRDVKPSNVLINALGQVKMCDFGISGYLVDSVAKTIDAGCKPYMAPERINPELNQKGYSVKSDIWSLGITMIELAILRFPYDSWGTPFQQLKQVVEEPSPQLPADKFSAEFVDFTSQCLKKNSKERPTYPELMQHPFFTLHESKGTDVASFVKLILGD
Fibroblast growth factor receptor 3 (Homo sapiens), sequence (P22607 23-806 limits assumed): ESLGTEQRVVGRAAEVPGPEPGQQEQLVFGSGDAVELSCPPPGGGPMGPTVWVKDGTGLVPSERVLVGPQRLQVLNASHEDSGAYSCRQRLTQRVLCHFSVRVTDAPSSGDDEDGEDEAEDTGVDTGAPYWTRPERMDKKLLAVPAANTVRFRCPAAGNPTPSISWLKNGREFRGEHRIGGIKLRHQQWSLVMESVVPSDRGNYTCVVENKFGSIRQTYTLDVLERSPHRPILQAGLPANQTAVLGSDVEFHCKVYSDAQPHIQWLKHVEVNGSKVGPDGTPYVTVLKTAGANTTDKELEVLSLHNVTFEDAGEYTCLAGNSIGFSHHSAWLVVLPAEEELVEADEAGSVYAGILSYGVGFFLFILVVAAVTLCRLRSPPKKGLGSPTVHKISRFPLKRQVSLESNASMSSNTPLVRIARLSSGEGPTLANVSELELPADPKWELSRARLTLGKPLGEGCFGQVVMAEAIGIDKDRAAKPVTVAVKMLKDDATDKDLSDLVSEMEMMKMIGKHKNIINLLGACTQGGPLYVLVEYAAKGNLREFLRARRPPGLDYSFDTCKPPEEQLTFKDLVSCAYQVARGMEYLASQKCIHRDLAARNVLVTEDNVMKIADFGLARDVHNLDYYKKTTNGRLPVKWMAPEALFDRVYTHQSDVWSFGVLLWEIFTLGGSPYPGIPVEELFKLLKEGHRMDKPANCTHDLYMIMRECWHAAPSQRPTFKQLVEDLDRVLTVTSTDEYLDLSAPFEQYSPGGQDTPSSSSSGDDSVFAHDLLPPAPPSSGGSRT
Serine/threonine-protein kinase B-raf (Homo sapiens), sequence (P15056 whole entry): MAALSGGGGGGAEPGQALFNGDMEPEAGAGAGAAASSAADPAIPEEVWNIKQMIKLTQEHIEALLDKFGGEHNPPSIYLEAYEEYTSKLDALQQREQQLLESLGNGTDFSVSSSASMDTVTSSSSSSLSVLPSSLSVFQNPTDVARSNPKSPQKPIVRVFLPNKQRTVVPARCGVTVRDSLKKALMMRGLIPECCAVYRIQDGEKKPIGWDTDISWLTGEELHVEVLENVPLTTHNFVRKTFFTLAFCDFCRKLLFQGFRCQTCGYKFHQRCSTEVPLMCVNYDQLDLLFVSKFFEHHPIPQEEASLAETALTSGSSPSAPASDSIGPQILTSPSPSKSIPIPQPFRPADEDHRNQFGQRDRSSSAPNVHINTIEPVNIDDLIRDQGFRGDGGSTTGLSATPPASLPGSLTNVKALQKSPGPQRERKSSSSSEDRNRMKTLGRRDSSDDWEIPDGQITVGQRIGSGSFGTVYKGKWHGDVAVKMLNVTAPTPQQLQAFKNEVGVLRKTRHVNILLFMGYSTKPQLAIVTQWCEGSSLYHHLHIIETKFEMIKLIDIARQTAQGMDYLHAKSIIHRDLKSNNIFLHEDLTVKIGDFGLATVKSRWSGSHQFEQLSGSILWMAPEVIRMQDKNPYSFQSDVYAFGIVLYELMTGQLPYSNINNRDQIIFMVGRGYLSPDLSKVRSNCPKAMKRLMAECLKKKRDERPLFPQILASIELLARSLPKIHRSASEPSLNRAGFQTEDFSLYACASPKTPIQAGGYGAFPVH
Serine/threonine-protein kinase NIM1 (Homo sapiens), sequence (Q8IY84 whole entry): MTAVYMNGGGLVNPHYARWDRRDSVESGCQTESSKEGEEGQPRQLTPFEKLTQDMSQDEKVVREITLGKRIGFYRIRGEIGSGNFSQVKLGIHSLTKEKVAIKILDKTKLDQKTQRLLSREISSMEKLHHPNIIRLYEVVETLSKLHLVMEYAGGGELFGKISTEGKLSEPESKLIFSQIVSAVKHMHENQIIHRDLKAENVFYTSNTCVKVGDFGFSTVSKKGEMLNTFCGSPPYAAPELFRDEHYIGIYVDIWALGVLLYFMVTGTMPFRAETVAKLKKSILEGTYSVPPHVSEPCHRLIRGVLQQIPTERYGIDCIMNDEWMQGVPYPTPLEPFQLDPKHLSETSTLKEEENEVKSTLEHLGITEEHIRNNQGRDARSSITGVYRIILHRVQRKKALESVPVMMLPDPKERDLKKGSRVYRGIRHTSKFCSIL
Serine/threonine-protein kinase PLK3 (Homo sapiens), sequence (Q9H4B4 whole entry, looked up, the tested form may be a part): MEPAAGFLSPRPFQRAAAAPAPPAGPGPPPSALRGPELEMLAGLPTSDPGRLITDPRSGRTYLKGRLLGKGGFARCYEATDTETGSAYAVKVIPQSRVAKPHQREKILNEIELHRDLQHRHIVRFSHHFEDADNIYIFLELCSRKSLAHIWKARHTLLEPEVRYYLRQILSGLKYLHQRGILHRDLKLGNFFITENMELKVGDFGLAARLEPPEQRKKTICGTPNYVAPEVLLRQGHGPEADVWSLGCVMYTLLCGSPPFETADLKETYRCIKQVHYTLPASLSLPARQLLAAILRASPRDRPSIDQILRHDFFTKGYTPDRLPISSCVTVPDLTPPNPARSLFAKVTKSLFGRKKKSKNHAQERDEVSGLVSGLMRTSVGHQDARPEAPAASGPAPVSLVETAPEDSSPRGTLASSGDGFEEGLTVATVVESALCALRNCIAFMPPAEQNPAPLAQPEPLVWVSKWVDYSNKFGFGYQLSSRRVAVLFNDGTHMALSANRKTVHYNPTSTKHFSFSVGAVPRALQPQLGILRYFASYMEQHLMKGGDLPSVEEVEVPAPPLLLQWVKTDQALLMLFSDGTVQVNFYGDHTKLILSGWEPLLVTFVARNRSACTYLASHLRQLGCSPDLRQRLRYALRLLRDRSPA
CDK4/Cyclin D3, sequence (P11802 whole entry): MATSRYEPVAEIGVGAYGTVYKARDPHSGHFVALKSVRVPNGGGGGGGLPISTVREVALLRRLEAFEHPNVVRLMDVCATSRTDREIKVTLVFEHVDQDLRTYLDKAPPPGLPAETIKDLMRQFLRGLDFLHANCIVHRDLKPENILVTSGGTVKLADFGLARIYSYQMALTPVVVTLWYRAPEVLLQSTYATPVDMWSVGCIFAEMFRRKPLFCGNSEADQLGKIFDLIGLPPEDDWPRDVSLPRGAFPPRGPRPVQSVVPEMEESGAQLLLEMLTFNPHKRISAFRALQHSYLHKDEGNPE
CDK4/Cyclin D3, sequence (P30281 whole entry, further chain): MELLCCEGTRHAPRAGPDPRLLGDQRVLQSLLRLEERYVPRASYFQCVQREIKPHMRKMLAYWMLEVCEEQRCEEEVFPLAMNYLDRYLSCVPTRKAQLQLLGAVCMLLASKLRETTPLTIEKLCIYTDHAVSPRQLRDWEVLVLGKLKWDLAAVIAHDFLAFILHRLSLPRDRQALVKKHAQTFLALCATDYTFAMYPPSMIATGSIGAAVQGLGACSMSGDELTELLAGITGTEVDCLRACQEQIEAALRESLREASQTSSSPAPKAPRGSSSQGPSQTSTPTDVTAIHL
Serine/threonine-protein kinase Nek2 (Homo sapiens), sequence (P51955 whole entry): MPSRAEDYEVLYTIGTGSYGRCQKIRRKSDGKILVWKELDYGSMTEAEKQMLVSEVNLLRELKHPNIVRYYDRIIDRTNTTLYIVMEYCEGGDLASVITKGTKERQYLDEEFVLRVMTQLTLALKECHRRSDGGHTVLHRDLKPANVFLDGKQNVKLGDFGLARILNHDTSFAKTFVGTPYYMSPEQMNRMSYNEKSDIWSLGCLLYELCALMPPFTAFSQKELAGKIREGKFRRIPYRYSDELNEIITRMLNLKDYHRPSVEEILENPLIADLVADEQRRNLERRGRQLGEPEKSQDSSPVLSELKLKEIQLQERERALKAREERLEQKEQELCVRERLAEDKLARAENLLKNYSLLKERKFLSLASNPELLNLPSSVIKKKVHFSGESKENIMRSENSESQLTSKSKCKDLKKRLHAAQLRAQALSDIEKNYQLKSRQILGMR
RAC-gamma serine/threonine-protein kinase (Homo sapiens), sequence (Q9Y243 whole entry): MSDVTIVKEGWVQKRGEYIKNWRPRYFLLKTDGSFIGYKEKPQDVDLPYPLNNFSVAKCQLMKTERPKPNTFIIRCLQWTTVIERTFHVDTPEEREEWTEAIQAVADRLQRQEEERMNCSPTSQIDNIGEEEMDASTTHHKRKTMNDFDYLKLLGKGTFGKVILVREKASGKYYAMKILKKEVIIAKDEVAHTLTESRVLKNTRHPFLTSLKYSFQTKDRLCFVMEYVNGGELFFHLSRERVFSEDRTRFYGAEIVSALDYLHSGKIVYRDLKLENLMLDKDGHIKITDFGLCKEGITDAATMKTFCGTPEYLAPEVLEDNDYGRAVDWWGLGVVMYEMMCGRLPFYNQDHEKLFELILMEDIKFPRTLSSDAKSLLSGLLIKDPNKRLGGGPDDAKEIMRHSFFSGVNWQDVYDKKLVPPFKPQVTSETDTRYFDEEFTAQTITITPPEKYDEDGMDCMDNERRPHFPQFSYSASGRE

As for `Cc1ccc(NC(=O)C2(C(=O)Nc3ccc(Nc4ncc(F)c(-c5cc(F)c6nc(C)n(C(C)C)c6c5)n4)cc3)CC2)cc1`, the inhibition (as a rule, how much of the control response was suppressed) in [1] amounted to 21%; in [3], 78%; in data set [5] it was 0%; in data set [6] it was 64%; in data set [7] it was 79%; in data set [8], 66%. Further, the inhibition in data set [9] stood at 83%; in [10], 57%; in data set [11], 32%; in data set [12], 16%; in data set [13] it was 13%; in [15], 0%. The values for the inhibition in data set [16], in data set [17] and in [18] were 36%, 7% and 48%, respectively. The Activity result in [2] is recorded as “Non-Toxic”. The inhibition result in the data set with Mus musculus and with HeLa [4] was “Active” throughout. Further, the outcome with HeLa [14] was Active. Besides, on CDK4/Cyclin D3, the IC50 (commonly the concentration needed to halve the response being measured) was 46 nM.

With `COc1cc2nccc(Oc3ccc(NC(=O)C4(C(=O)Nc5ccc(F)cc5)CC4)cc3)c2cc1OC` [CABOZANTINIB], the outcome in the data set with SiHa was Active.

For the origin of these results see ChEMBL document CHEMBL4406821, “Novel dual inhibitors targeting CDK4 and VEGFR2 synergistically suppressed cancer progression and angiogenesis” (Eur J Med Chem, 2019).
